The source made the active and inactive calls.

Data on 1 compound can be found in ChEMBL document CHEMBL4627283, “Discovery and optimization of 4-oxo-2-thioxo-thiazolidinones as NOD-like receptor (NLR) family, pyrin domain-containing protein 3 (NLRP3) inhibitors” (Bioorg Med Chem Lett, 2020).

Data set [1] is described as follows: AUC in po or iv qd dosed Sprague-Dawley rat. The following applies: in vivo. The format is ADME, organism-based. In a few lines: (§1)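 Sprague-Dawley rats given a single intravenous or oral dose; pharmacokinetic parameters (half-life, AUC, bioavailability) derived from the plasma profile.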
Data set [2] deals with T1, NACHT, LRR and PYD domains-containing protein 3 (Homo sapiens, UniProt Q96P20). Description: Inhibition of NLRP3 inflammasome (unknown origin) activation in LPS-primed bone marrow derived macrophage cells assessed as effect on IL-1beta production in presence of nigericin by ELISA. The essentials: (§2)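 BMDMs pretreated with varied doses of compound, then LPS-primed and stimulated with nigericin; IL-1β in supernatant by ELISA, normalized to DMSO-treated control; IC50 given as mean ± SD.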
T1 sequence (Q96P20 whole entry, the tested form may be a part): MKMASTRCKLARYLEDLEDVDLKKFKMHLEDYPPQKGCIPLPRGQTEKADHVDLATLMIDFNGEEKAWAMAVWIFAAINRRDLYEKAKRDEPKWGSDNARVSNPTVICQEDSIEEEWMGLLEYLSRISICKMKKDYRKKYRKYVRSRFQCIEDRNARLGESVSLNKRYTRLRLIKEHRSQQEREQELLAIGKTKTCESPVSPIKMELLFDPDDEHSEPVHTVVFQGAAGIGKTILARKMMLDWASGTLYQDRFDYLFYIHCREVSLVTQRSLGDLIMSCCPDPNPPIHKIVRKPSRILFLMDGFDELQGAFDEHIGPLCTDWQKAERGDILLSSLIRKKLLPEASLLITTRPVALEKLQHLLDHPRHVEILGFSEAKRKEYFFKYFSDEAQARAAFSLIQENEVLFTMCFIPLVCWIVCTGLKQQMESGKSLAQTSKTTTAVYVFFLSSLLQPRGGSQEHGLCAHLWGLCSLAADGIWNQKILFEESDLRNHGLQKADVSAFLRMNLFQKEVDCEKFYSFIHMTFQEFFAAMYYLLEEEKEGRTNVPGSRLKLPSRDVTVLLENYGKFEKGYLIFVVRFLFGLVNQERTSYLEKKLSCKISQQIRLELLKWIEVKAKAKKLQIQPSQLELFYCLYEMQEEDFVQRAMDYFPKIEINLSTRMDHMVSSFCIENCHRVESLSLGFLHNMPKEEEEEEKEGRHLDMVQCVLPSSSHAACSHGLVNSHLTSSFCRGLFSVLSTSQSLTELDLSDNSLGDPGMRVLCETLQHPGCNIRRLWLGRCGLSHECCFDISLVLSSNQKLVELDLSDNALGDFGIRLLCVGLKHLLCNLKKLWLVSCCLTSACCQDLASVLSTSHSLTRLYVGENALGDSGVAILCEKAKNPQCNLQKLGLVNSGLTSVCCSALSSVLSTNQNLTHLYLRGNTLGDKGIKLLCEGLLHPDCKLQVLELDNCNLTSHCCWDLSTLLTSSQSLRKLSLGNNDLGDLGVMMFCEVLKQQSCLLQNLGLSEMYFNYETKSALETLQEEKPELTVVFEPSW
(ELISA stands for enzyme-linked immunosorbent assay.)

For data set [3], the target named is T1, NACHT, LRR and PYD domains-containing protein 3. Description: Inhibition of NLRP3 inflammasome (unknown origin) activation in LPS-primed bone marrow derived macrophage cells at 10 uM in presence of mono sodium urate relative to control.
For data set [4] the target is unchanged. Briefly: Inhibition of NLRP3 inflammasome (unknown origin) activation in bone marrow derived macrophage cells assessed as effect on ATP-induced TNF-alpha secretion at 5 uM by ELISA. The essentials:
(§3)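 LPS-primed BMDMs given compound (5 μM), then nigericin (10 µM), ATP (2.5 mM) or MSU (150 µg/mL); TNF-α in supernatant measured by ELISA.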

The target is the same in data set [5]. Briefly: Inhibition of NLRP3 inflammasome (unknown origin) activation in bone marrow derived macrophage cells assessed as effect on mono sodium urate-induced TNF-alpha secretion at 5 uM by ELISA. The essentials:
as §3

For data set [6] the target is unchanged. Briefly: Inhibition of NLRP3 inflammasome (unknown origin) activation in LPS-primed bone marrow derived macrophages assessed as inhibition of IL-1beta secretion in presence of nigericin by ELISA. In a few lines:
as §2

Data set [7] has the same target. Briefly: Inhibition of NLRP3 inflammasome (unknown origin) activation in LPS-primed bone marrow derived macrophages assessed as inhibition of IL-1beta secretion at 5 uM in presence of ATP by ELISA. To be noted: TDE = time-dependent effect. The essentials: (§4)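 LPS-primed BMDMs treated with compound (5 μM) and stimulated with nigericin (10 µM), ATP (2.5 mM) or MSU (150 µg/mL), over a time course or at increasing agonist doses; secreted IL-1β by ELISA.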

Data set [8] concerns the target T2, Interferon-inducible protein AIM2 (Homo sapiens) (UniProt O14862).
T2 sequence (whole entry): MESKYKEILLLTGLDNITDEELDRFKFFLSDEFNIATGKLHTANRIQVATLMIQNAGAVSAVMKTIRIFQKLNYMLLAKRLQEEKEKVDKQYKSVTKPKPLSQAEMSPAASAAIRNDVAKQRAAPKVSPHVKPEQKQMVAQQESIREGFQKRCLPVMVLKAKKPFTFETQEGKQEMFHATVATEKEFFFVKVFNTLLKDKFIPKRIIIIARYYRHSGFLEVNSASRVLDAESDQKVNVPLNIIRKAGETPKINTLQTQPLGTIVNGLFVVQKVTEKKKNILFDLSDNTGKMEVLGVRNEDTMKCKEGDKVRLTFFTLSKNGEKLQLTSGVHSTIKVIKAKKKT
Briefly: Inhibition of AIM2 inflammasome (unknown origin) activation in bone marrow derived macrophages assessed as inhibition of poly(dA:dT)-induced IL-1beta secretion at 5 uM by ELISA. In a few lines:
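LPS-primed BMDMs treated with compound (5 μM), then transfected with poly(dA:dT) (0.5 µg/ml) using Lipofectamine for various times; supernatant IL-1β by ELISA.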

In data set [9] the target is T1, NACHT, LRR and PYD domains-containing protein 3. Briefly: Inhibition of NLRP3 inflammasome (unknown origin) activation in LPS-primed bone marrow derived macrophages assessed as inhibition of IL-1beta secretion in presence of ATP by ELISA. The essentials:
as §4

A short description of data set [10]: Oral bioavailability in Sprague-Dawley rat administered as single dose. The format is ADME, organism-based. To be noted: in vivo. In a few lines: as §1
Data set [11] in a line: Clearance in human liver microsomes in presence of NADPH. In kind it is ADME, Microsome. In a few lines:
(§5)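 Stability in human and mouse liver microsomes incubated with an NADPH regenerating system; half-life (min) and hepatic clearance (mL/min/kg) determined.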
(Microsomes from liver hold many membrane-bound enzymes, among them those of drug oxidation.)

Data set [12] addresses T1, NACHT, LRR and PYD domains-containing protein 3. Briefly: Inhibition of NLRP3 inflammasome (unknown origin) activation in LPS-primed bone marrow derived macrophages assessed as inhibition of IL-1beta secretion at 5 uM in presence of nigericin by ELISA. To be noted: TDE = time-dependent effect. The essentials:
as §4

A short description of data set [13]: Half life in mouse liver microsomes in presence of NADPH. The format is ADME, Microsome. In a few lines:
as §5

Data set [14] in a line: Half life in human liver microsomes in presence of NADPH. The format is ADME, Microsome. In a few lines: as §5
The target of data set [15] is T1, NACHT, LRR and PYD domains-containing protein 3. Description: Inhibition of NLRP3 inflammasome (unknown origin) activation in LPS-primed bone marrow derived macrophages assessed as inhibition of IL-1beta secretion in presence of mono sodium urate by ELSIA. In a few lines: as §4
Data set [16] relates to Mus musculus. Briefly: In vivo inhibition of NLRP3 inflammasome activation in mouse model of cryopyrin-associated auto-inflammatory syndrome. In kind it is functional, organism-based.
Data set [17] addresses T1, NACHT, LRR and PYD domains-containing protein 3. Briefly: Inhibition of NLRP3 inflammasome (unknown origin) activation in LPS-primed bone marrow derived macrophages assessed as inhibition of IL-1beta secretion at 5 uM in presence of mono sodium urate by ELISA. To be noted: TDE = time-dependent effect. The essentials: as §4
Data set [18] has the same target. Description: Inhibition of NLRP3 inflammasome (unknown origin) activation in bone marrow derived macrophage cells assessed as effect on nigericin-induced TNF-alpha secretion at 5 uM by ELISA. In a few lines:
as §3

Data set [19] is described as follows: Clearance in mouse liver microsomes in presence of NADPH. In kind it is ADME, Microsome. The essentials:
as §5

The species named for data set [20] is Mus musculus. Briefly: Reversal of NLRP3 mediated metabolic disorder in mouse model of diabetes. The format is functional, organism-based.
For data set [21], the target named is NLR family CARD domain-containing protein 4 (Homo sapiens) (UniProt Q9NPP4). Description: Inhibition of NLRC4 inflammasome (unknown origin) activation in bone marrow derived macrophages assessed as inhibition of Salmonella-induced IL-1beta secretion at 5 uM by ELISA. The essentials: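 LPS-primed BMDMs treated with compound (5 μM), then infected with Salmonella typhimurium for different times; supernatant IL-1β by ELISA.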
Sequence of NLR family CARD domain-containing protein 4 (Homo sapiens) (Q9NPP4 whole entry, the tested form may be a part): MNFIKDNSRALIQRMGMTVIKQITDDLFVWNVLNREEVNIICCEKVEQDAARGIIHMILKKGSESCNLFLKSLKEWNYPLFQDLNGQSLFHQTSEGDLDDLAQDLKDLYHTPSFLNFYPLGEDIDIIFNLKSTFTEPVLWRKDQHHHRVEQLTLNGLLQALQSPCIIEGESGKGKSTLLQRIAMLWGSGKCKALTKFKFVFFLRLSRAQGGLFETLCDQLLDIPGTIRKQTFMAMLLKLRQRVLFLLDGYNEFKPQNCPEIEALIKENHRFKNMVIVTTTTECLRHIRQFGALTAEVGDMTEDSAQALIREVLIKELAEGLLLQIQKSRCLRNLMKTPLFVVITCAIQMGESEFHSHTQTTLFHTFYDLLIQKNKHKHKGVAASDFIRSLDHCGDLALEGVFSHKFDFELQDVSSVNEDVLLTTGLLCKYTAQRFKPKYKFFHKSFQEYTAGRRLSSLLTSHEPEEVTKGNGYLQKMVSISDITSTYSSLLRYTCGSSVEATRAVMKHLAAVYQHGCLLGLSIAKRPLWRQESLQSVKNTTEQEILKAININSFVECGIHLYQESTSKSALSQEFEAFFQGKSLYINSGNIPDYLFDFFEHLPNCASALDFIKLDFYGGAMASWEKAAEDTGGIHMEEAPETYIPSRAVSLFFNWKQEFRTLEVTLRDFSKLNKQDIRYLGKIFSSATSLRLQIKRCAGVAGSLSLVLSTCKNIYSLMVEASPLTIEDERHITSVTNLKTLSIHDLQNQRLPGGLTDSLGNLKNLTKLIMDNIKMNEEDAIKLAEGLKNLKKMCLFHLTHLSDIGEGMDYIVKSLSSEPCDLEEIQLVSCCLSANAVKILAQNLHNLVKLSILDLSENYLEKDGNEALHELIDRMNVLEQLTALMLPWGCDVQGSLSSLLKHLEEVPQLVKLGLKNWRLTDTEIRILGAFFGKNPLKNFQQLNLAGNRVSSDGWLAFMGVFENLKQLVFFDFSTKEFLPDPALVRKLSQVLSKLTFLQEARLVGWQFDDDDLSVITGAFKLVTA

The AUC is concentration integrated over time. A higher AUC goes with more exposure. By IC50 is commonly meant the point on the concentration scale where inhibition reaches its midpoint. A word on the inhibition: it is the relative decrease from the control value, in per cent. In general, bioavailability refers to the share of a dose that reaches the circulation, judged against a reference dose that is usually intravenous. Low values mean little systemic uptake, high ones much systemic uptake. What is called half-life is the time needed for the level to fall by half in the phase considered. Regarding `O=C(O)c1ccc(/C=C2\SC(=S)N(Cc3cccc(C(F)(F)F)c3)C2=O)cc1`, in data set [1], the AUC amounted to 1.93 µg·h/mL. For the same compound, the IC50 in data set [2] was 2.4 µM. For the same compound, the inhibition in data set [3] was 83%; in [6], “Dose-dependent effect”; in [7] it was “Tde”; in data set [9], “Dose-dependent effect”; in data set [12], “Tde”; in [15], “Dose-dependent effect”. Besides, the inhibition result in [17] is “Tde”. The inhibition result in data set [4], in [5], in data set [8], in data set [18] and in data set [21] was “inactive” each time. In addition, the bioavailability in data set [10] came to 27%. The CLhep predicted in data set [11] was < 0.282 L/h/kg; in data set [19], < 1.24 L/h/kg. For the same compound, the half-life in [13] and in data set [14] was > 2.42 h in each case. In addition, the inhibition result in the data set with Mus musculus [16] is “Active”. For the same compound, in the data set listed under Mus musculus [20], the outcome was Active.
